From ChEMBL document CHEMBL1137490, “Design, synthesis and cardioprotective effect of a new class of dual-acting agents: phenolic tetrahydro-beta-carboline RGD peptidomimetic conjugates” (Bioorg Med Chem, 2007) come the findings set out here.

The species entered for assay [1] is Rattus norvegicus. Nature of the assay: Antithrombotic effect in Wistar rat assessed as reduction in wet thrombus mass at 5 umol/L. It is filed as functional. The gist of the method: (§1)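 Male Wistar rats 250-300 g, sodium pentobarbital 80.0 mg/kg ip; arteriovenous shunt (polyethylene tube with weighed 6 cm thread, sodium heparin 50 IU/mL in NS) from right carotid to left jugular vein. Compound dissolved in NS just before use, kept on ice, injected via tube; NS vehicle. Blood flowed 15 min; wet thrombus weighed, dry weight after 2 weeks in desiccator.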

For assay [2], the species on record is Rattus norvegicus. Nature of the assay: Antithrombotic effect in Wistar rat assessed as reduction in dry thrombus mass at 5 umol/L. It is filed as functional. Put shortly:
as §1

Assay [3] concerns PC-12. Nature of the assay: Scavenging activity against hydrogen peroxide radical generation in rat PC12 cells assessed as cell survival by MTT assay. It is filed as functional, cell-based. Put shortly: (§2)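 PC12 cells in DMEM with 10% heat-inactivated horse serum, 5% FBS, 1.0 mM pyruvate, penicillin/streptomycin, 37 °C, 5% CO2; seeded 20,000/well on poly-L-lysine, 24 h attachment. Pretreated 1 h with 12.5–200 µM. Insult: 2 mM SNP 2 h (NO), 1 mM H2O2 1 h, or 1 mM H2O2/30 µM Fe(II) 1 h (•OH). For SNP, fresh media then 14 h culture. Survival by MTT; EC50 (µM).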

The test system of assay [4] is PC-12. Nature of the assay: Scavenging activity against […] generation in rat PC12 cells assessed as cell survival by MTT assay. Type of assay: functional, cell-based. Put shortly:
as §2

In assay [5] the test system is Aorta. Nature of the assay: Scavenging activity against nitric oxide radical generation in Wistar rat aortic strips cells assessed as inhibition of acetylcholine-induced vasorelaxation at 1 umol/L. It is filed as functional, tissue-based. Put shortly:
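Rat aortic strips in 37 °C oxygenated (95% O2/5% CO2) Krebs, pH 7.4, on tension transducers. Precontracted with noradrenaline (final 10^-9 mol/L), washed, stabilized 30 min, recontracted; at peak, compound in water (final 10^-6 mol/L) or NS added, then ACh (final 10^-6 mol/L). Percent inhibition of ACh-induced relaxation recorded.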

The subject of assay [6] is Aorta. Nature of the assay: Scavenging activity against nitric oxide radical generation in Wistar rat aortic strips cells assessed as inhibition of acetylcholine-induced vasorelaxation at 0.1 umol/L.
In assay [7] the test system is Aorta. Nature of the assay: Scavenging activity against nitric oxide radical generation in Wistar rat aortic strips cells assessed as inhibition of acetylcholine-induced vasorelaxation at 0.01 umol/L.
For assay [8], the system named is PC-12. The assay can be described thus: Scavenging activity against nitric oxide radical generation in rat PC12 cells assessed as cell survival by MTT assay. Type of assay: functional, cell-based. Put shortly:
as §2

Assay [9] is filed under the species Rattus norvegicus. The assay can be described thus: Protective effect in ischemia reperfusion Wistar rat model assessed as malondialdehyde per mg of protein. It is filed as functional.
The species named for assay [10] is Rattus norvegicus. The assay can be described thus: Protective effect in sham ischemia reperfusion Wistar rat model assessed as malondialdehyde per mg of protein. It is filed as functional.
The subject of assay [11] is Rattus norvegicus. The assay can be described thus: Reduction in infarct size in ischemia reperfusion Wistar rat model assessed as infarct size over risk zone at 10 mg/kg. Type of assay: functional. On the set-up: scale not given: the % may be the effect or the level left. Put shortly:
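Male Wistar rats 250-300 g, pentobarbital 80.0 mg/kg ip; left coronary artery occluded 30 min by snare, then 120 min reperfusion. Compound 10 mg/kg in DMSO–0.9% NaCl (1:103 v/v) infused transjugularly 15 min before occlusion. Ventricular 1 mm slices stained with 1% TTC 15 min at 37 °C, with Evans blue for area at risk; infarct/risk zone %, n = 8, mean ± SE, t-test.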

Structures are written as SMILES. Residues, ends and D or L forms follow the SMILES beside them.

For `CC(C)[C@H](NC(=O)CN(CC(=O)O)NC(=O)CNC(=O)[C@@H](N)CCCNC(=N)N)C(=O)O`, the Activity in [1] was determined as 41.8 mg; in [2], 7.83 mg.

In the case of `COc1cc(C2N[C@H](C(=O)O)Cc3c2[nH]c2ccccc32)cc(OC)c1O` (stereo partly drawn), the results for the EC50 in assay [3], in assay [4] and in assay [8] were 34.5 µM, 85.9 µM and 88.4 µM, respectively. Moreover, the results for the Activity in assay [1] and in [2] were 44.01 mg and 8.03 mg, respectively. Also, the inhibition in assay [5] came to 81%; in assay [6] it was 55.3%; in [7], 10.8%.

`COc1cc(C2N[C@H](C(=O)N[C@@H](CCCNC(=N)N)C(=O)NNCC(=O)N[C@H](CC(=O)O)C(=O)N[C@H](C(=O)O)C(C)C)Cc3c2[nH]c2ccccc32)cc(OC)c1O` (stereo partly drawn): the inhibition in [5] was 95.8%; in [6], 71%; in assay [7] it was 14.1%.

As to `COc1cc(C2N[C@H](C(=O)N[C@@H](CCCNC(=N)N)C(=O)NCC(=O)NN(CC(=O)O)CC(=O)N[C@H](C(=O)O)C(C)C)Cc3c2[nH]c2ccccc32)cc(OC)c1O` (stereo partly drawn), the EC50 was 45.7 µM in assay [3], 93.2 µM in assay [4] and 90.2 µM in assay [8]. For the same compound, the Activity came out at 25.46 mg in assay [1] and 4.85 mg in assay [2]. The inhibition in assay [5] was found to be 90.1%; in [6], 63.7%; in [7] it was 13%.

For `COc1cc(C2N[C@H](C(=O)N[C@@H](CCCNC(=N)N)C(=O)NNCC(=O)N[C@@H](CC(=O)O)C(=O)N[C@H](C(=O)O)C(C)C)Cc3c2[nH]c2ccccc32)cc(OC)c1O` (stereo partly drawn) [listing 1 of 2 here], the Activity is 24.54 mg in [1] and 3.79 mg in assay [2].

On to `CC(C)[C@H](NC(=O)[C@H](CC(=O)O)NC(=O)CNC(=O)[C@@H](N)CCCNC(=N)N)C(=O)O` (H-RGDV-OH), for which the Activity turned out to be 35.75 mg in assay [1] and 6.78 mg in assay [2].

As to `CC(C)[C@H](NC(=O)[C@H](CC(=O)O)NC(=O)CNC(=O)CN(N)CCCNC(=N)N)C(=O)O`, the Activity in assay [1] is given as 27.04 mg; in assay [2] it was 4.39 mg.

On to `CC(C)[C@H](NC(=O)[C@H](CC(=O)O)NC(=O)CNNC(=O)[C@@H](N)CCCNC(=N)N)C(=O)O`, for which the values for the Activity in assay [1] and in [2] were 34.98 mg and 7.05 mg, respectively.

Turning to `COc1cc(C2N[C@H](C(=O)NN(CCCNC(=N)N)CC(=O)NCC(=O)N[C@H](CC(=O)O)C(=O)N[C@H](C(=O)O)C(C)C)Cc3c2[nH]c2ccccc32)cc(OC)c1O` (stereo partly drawn), the inhibition in [5] came to 97.2%; in [6], 75.3%; in assay [7], 28.3%.

Consider `COc1cc(C2N[C@H](C(=O)N[C@@H](CCCNC(=N)N)C(=O)NNCC(=O)N[C@@H](CC(=O)O)C(=O)N[C@H](C(=O)O)C(C)C)Cc3c2[nH]c2ccccc32)cc(OC)c1O` (stereo partly drawn) [listing 2 of 2 here], for which the values for the EC50 in [3], in [4] and in [8] were 41.2 µM, 90.3 µM and 91.2 µM, respectively.

Take `COc1cc(C2N[C@H](C(=O)NN(CCCNC(=N)N)CC(=O)NCC(=O)N[C@@H](CC(=O)O)C(=O)N[C@H](C(=O)O)C(C)C)Cc3c2[nH]c2ccccc32)cc(OC)c1O` (stereo partly drawn) [listing 1 of 2 here]: the values for the EC50 in [3], in assay [4] and in assay [8] were 75.4 µM, 95.1 µM and 96.5 µM, respectively.

On to `COc1cc(C2N[C@H](C(=O)NN(CCCNC(=N)N)CC(=O)NCC(=O)N[C@@H](CC(=O)O)C(=O)N[C@H](C(=O)O)C(C)C)Cc3c2[nH]c2ccccc32)cc(OC)c1O` (stereo partly drawn) [listing 2 of 2 here], for which the Activity is reported as 2.91 nmol/mg in assay [9]; 21.05 mg in assay [1]; 2.23 mg in assay [2]; 2.52 nmol/mg in assay [10]; 35% in assay [11].
